Measurements: ChEMBL document CHEMBL3526140, “Prediction of human intestinal absorption of the prodrug temocapril by in situ single-pass perfusion using rat intestine with modified hydrolase activity” (Drug Metab Dispos, 2011)

Columns and labels:
Jejunum [1] = experiment: Drug degradation in Wistar rat jejunum lumen assessed as rate of drug disappearance at 100 uM by in-situ single-pass perfusion method; type: ADME, tissue-based
Summary of the method: (§1)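 Rats fasted 18–24 h, anesthetized with intraperitoneal pentobarbital. Isolated cannulated jejunal segment kept at 37°C in Krebs–Henseleit buffer with 3% BSA and 10 mM glucose. Vascular perfusion with Krebs–Henseleit (pH 7.4) at 2.5 ml/min. Lumen perfused at 0.2 ml/min with phosphate buffer (pH 5.4, 6.4 or 7.4) containing 100 µM drug plus FD-4. Luminal and vascular samples assayed by HPLC (UV 258 nm). Parameters normalized to 10 cm intestine. Mean ± S.D., n = 3–6.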

Jejunum [2] = experiment: Drug uptake in Wistar rat jejunum pre-perfused with 400 uM CES inhibitor BNPP assessed as rate of temocaprilat appearance at 100 uM at pH 6.4 by in-situ single-pass perfusion method; type: ADME; details: in vivo, pH 6.4, 100 µM
Summary of the method: (§2)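 Same in situ jejunal single-pass perfusion, with carboxylesterase blocked by pre-perfusing the lumen with 400 µM BNPP for 40 min. Then 100 µM drug in luminal phosphate buffer (pH 5.4 or 6.4) at 0.2 ml/min. Vascular Krebs–Henseleit (pH 7.4) at 2.5 ml/min. Luminal, vascular and tissue levels measured by HPLC. Rates are luminal disappearance and appearance in lumen or mesenteric vein. Mean ± S.D., n = 3.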

[3] = Drug hydrolysis in Wistar rat duodenal S9 fraction; type: ADME, Duodenum
Summary of the method: (§3)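 Duodenal or jejunal mucosa from fasted rats homogenized in 50 mM HEPES (pH 7.4) with 1.15% KCl; S9 is the 9000 g supernatant. S9 pre-incubated 5 min at 37°C, then drug added at 10–500 µM final (1% DMSO). Run for 20 min, stopped with acetonitrile, temocaprilat formed measured by HPLC. Km and Vmax from Michaelis–Menten nonlinear fit. Inhibitor (1 mM BNPP) pre-incubated 5 min. Results as % of control.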

[4] = Drug hydrolysis in perfused Wistar rat jejunal S9 fraction at 500 uM assessed per mg protein in presence of 400 uM CES inhibitor BNPP; type: ADME, Jejunum; details: s9, 500 µM
Summary of the method: (§4)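 Jejunal mucosal homogenate or S9 (HEPES pH 7.4/KCl) taken from intact jejunum, or after 40 min perfusion with or without 400 µM BNPP. Protein at 400 µg/ml incubated at 37°C with 500 µM drug. Added BNPP (100 or 1000 µM) pre-incubated 5 min. Temocaprilat formed measured by HPLC and given as nmol/min/mg protein and % of control. Mean ± S.D., n = 4.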

[5] = Drug hydrolysis in Wistar rat duodenal S9 fraction in presence of 1 mM CES inhibitor BNPP; type: ADME, Duodenum; summary of the method: as §3
Jejunum [6] = experiment: Apparent hydrolytic clearance in Wistar rat jejunum at 100 uM at pH 6.4 by in-situ single-pass perfusion method; type: ADME, tissue-based; details: in vivo, pH 6.4, 100 µM; summary of the method: as §1
Jejunum [7] = experiment: Intracellular drug level in Wistar rat jejunum at 100 uM at pH 5.4 by in-situ single-pass perfusion method; type: ADME, tissue-based; details: in vivo; summary of the method: as §1
Jejunum [8] = experiment: Drug hydrolysis in intact Wistar rat jejunum mucosal homogenate at 500 uM assessed per mg protein in presence of 1000 uM CES inhibitor BNPP; type: ADME, tissue-based; details: tissue homogenate; summary of the method: as §4
[9] = Drug hydrolysis in intact Wistar rat jejunal S9 fraction at 500 uM assessed per mg protein; type: ADME, Jejunum; details: s9, 500 µM; summary of the method: as §4
Jejunum [10] = experiment: Apparent hydrolytic clearance in Wistar rat jejunum at 100 uM at pH 7.4 by in-situ single-pass perfusion method; type: ADME, tissue-based; details: in vivo; summary of the method: as §1
Jejunum [11] = experiment: Drug uptake in Wistar rat jejunum pre-perfused with 400 uM CES inhibitor BNPP assessed as rate of temocaprilat appearance at 100 uM at pH 5.4 by in-situ single-pass perfusion method; type: ADME, tissue-based; details: in vivo, pH 5.4, 100 µM; summary of the method: as §2
Jejunum [12] = experiment: Intracellular drug level in Wistar rat jejunum treated with Temocaprilat at 100 uM at pH 6.4 by in-situ single-pass perfusion method; type: ADME, tissue-based; details: in vivo
Jejunum [13] = experiment: Drug hydrolysis in intact Wistar rat jejunum mucosal homogenate at 500 uM assessed per mg protein in presence of 100 uM CES inhibitor BNPP; type: ADME, tissue-based; details: tissue homogenate; summary of the method: as §4
Jejunum [14] = experiment: Drug hydrolysis in perfused Wistar rat jejunum mucosal homogenate at 500 uM assessed per mg protein; type: ADME, tissue-based; details: tissue homogenate; summary of the method: as §4
Jejunum [15] = experiment: Apparent hydrolytic clearance in Wistar rat jejunum pre-perfused with 400 uM CES inhibitor BNPP at 100 uM at pH 5.4 by in-situ single-pass perfusion method; type: ADME, tissue-based; details: in vivo, pH 5.4, 100 µM; summary of the method: as §2
[16] = Drug hydrolysis in Wistar rat jejunal S9 fraction in presence of 1 mM CES inhibitor BNPP; type: ADME, Jejunum; summary of the method: as §3
[17] = Permeability in Wistar rat jejunum at 100 uM at pH 7.4 by in-situ single-pass perfusion method; type: ADME, tissue-based; details: other: in-situ single-pass perfusion of the jejunum, read-out: Peff (converted)
Summary of the method: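 Rats fasted 18–24 h and anesthetized with intraperitoneal pentobarbital. Jejunal loop perfused at 0.2 ml/min with phosphate buffer (pH 5.4, 6.4 or 7.4) containing 100 μM drug and FD-4 (0.1 mg/ml). Vascular perfusate was Krebs–Henseleit bicarbonate buffer (pH 7.4) at 2.5 ml/min, segment kept at 37°C. Drug and metabolite measured by HPLC (UV 258 nm). Peff normalized to 10 cm intestine; mean ± S.D., n = 3–6.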

Jejunum [18] = experiment: Intracellular drug level in Wistar rat jejunum pre-perfused with 400 uM CES inhibitor BNPP at 100 uM at pH 5.4 by in-situ single-pass perfusion method; type: ADME, tissue-based; details: in vivo, pH 5.4, 100 µM; summary of the method: as §2
Jejunum [19] = experiment: Intracellular drug level in Wistar rat jejunum at 100 uM at pH 6.4 by in-situ single-pass perfusion method; type: ADME, tissue-based; details: in vivo; summary of the method: as §1
[20] = Drug hydrolysis in Wistar rat jejunal S9 fraction assessed as rate of hydrolysis per mg protein; type: ADME, Jejunum; summary of the method: as §3
[21] = Drug hydrolysis in intact Wistar rat jejunal S9 fraction at 500 uM assessed per mg protein in presence of 100 uM CES inhibitor BNPP; type: ADME, Jejunum; details: s9, 500 µM; summary of the method: as §4
[22] = Drug hydrolysis in Wistar rat jejunal S9 fraction; type: ADME, Jejunum; summary of the method: as §3
Jejunum [23] = experiment: Drug uptake in Wistar rat jejunum mesenteric vein assessed as rate of drug appearance at 100 uM by in-situ single-pass perfusion method; type: ADME, tissue-based; details: in vivo; summary of the method: as §1
Jejunum [24] = experiment: Intracellular drug level in Wistar rat jejunum treated with Temocaprilat at 100 uM at pH 7.4 by in-situ single-pass perfusion method; type: ADME, tissue-based; details: in vivo, pH 7.4, 100 µM
Jejunum [25] = experiment: Apparent hydrolytic clearance in Wistar rat jejunum pre-perfused with 400 uM CES inhibitor BNPP at 100 uM at pH 6.4 by in-situ single-pass perfusion method; type: ADME, tissue-based; details: in vivo, pH 6.4, 100 µM; summary of the method: as §2
Jejunum [26] = experiment: Drug uptake in Wistar rat jejunum pre-perfused with 400 uM CES inhibitor BNPP assessed as rate of drug appearance at 100 uM at pH 5.4 by in-situ single-pass perfusion method; type: ADME, tissue-based; details: in vivo, pH 5.4, 100 µM; summary of the method: as §2
[27] = Permeability in Wistar rat jejunum pre-perfused with 400 uM CES inhibitor BNPP at 100 uM at pH 6.4 by in-situ single-pass perfusion method; type: ADME, tissue-based; details: other: in-situ single-pass perfusion of the jejunum, pH 6.4, with BNPP (CES inhibitor) 400 uM, read-out: Peff (converted)
Summary of the method: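 Fasted, pentobarbital-anesthetized rats. Jejunum pre-perfused with BNPP (400 µM) for 40 min to inhibit CES. Lumen then perfused at 0.2 ml/min with 100 μM drug in phosphate buffer (pH 5.4 or 6.4). Vascular side received Krebs–Henseleit buffer (pH 7.4) at 2.5 ml/min. Luminal drug quantified by HPLC; Peff normalized to 10 cm segment; mean ± S.D., n = 3.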

## CCOC(=O)[C@H](CCc1ccccc1)N[C@H]1CS[C@H](c2cccs2)CN(CC(=O)O)C1=O [TEMOCAPRIL]
Jejunum [1]
  Drug degradation: 3.89 nmol/min
Jejunum [2]
  CL: 0.604 nmol/min
[3]
  Km: 47.4 µM
[4]
  Drug degradation: 0.625 nmol/min
[5]
  Stability: Stable
Jejunum [6]
  CL: 35.4 µL/min
Jejunum [7]
  Drug uptake: 5.46 nmol/g
Jejunum [8]
  Drug degradation: 1.97 nmol/min
[9]
  Drug degradation: 4.46 nmol/min
Jejunum [10]
  CL: 43.2 µL/min
Jejunum [11]
  CL: 1.01 nmol/min
Jejunum [12]
  Drug uptake: 18.1 nmol/g
Jejunum [13]
  Drug degradation: 2.23 nmol/min
Jejunum [14]
  Drug degradation: 3.96 nmol/min
Jejunum [15]
  CL: 24.9 µL/min
[16]
  Stability: Stable
[17]
  Papp at 100 µM: 54.2 ×10⁻⁶ cm/s
Jejunum [18]
  Drug uptake: 20.6 nmol/g
Jejunum [19]
  Drug uptake: 1.83 nmol/g
[20]
  Vmax: 5.11 nmol/min/mg
[21]
  Drug degradation: 1.13 nmol/min
[22]
  Km: 47.3 µM
Jejunum [23]
  Drug uptake: 0.147 nmol/min
Jejunum [24]
  Drug uptake: 17.6 nmol/g
Jejunum [25]
  CL: 19.5 µL/min
Jejunum [26]
  CL: 0.862 nmol/min
[27]
  Papp at 100 µM: 38.7 ×10⁻⁶ cm/s
